In ChEMBL document CHEMBL4011654, “Mitochondria-Targeted Lupane Triterpenoid Derivatives and Their Selective Apoptosis-Inducing Anticancer Mechanisms” (J Med Chem, 2017):
Activity calls are given as the source filed them. No cut-off for these calls is given here.

Tests used:
[1] = tested on: K562; assay: Cytotoxicity against human K562 cells assessed as cell growth inhibition after 48 hrs by MTT assay; type: functional, cell-based; conditions: K562, 48 h
Summary of the method: (§1)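 Suspension cells seeded at 5000/well (HL-60 in IMDM, K562 in RPMI, both with 10% FBS) and treated. MTT then added for 4 h at 37 °C; plates centrifuged at 3000 rpm for 30 min, medium removed, DMSO added, OD570 read. IC50 taken as concentration giving 50% growth inhibition; triplicate.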

[2] = tested on: HL-60; assay: Cytotoxicity against human HL60 cells assessed as cell growth inhibition after 48 hrs by MTT assay; type: functional, cell-based; conditions: HL-60, 48 h; summary of the method: as §1
[3] = tested on: ECa-109 cell line; assay: Cytotoxicity against human ECA109 cells assessed as cell growth inhibition after 48 hrs by MTT assay; type: functional, cell-based; conditions: ECa-109, 48 h
Summary of the method: (§2)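 Adherent cells seeded at 5000/well, left 16−24 h, then exposed 48 h at 37 °C, 5% CO2 in RPMI with 10% FBS. Medium refreshed, MTT added for 4 h at 37 °C, medium removed, formazan dissolved in DMSO, OD570 read. IC50 taken as concentration inhibiting growth by 50%; triplicate.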

[4] = tested on: A549; assay: Cytotoxicity against human A549 cells assessed as cell growth inhibition after 48 hrs by MTT assay; type: functional, cell-based; conditions: A549, 48 h; summary of the method: as §2
[5] = tested on: HepG2; assay: Cytotoxicity against human HepG2 cells assessed as cell growth inhibition after 48 hrs by MTT assay; type: functional, cell-based; conditions: HepG2, 48 h; summary of the method: as §2
[6] = tested on: L02; assay: Cytotoxicity against human HL-7702 cells assessed as cell growth inhibition after 48 hrs by MTT assay; type: cell-based; conditions: L02, 48 h; summary of the method: as §2
[7] = tested on: K562; assay: Induction of apoptosis in human K562 cells assessed as viable cells at 1 uM after 48 hrs by Annexin V-FITC/propidium iodide-staining based flow cytometric analysis (reference value: 95.75 to 96.56%); type: functional; conditions: K562, 48 h, read-out: Activity
Summary of the method: (§3)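 K562 seeded at 4 × 10^5 cells/well, 12 h, then exposed 48 h. Cells washed in ice-cold PBS, suspended in binding buffer, stained with annexin V-FITC and PI for 15 min at room temperature in the dark, and read by flow cytometry within 1 h. Cells counted as early/late apoptotic as % of total; n = 3.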

[8] = tested on: K562; assay: Induction of apoptosis in human K562 cells assessed as early apoptotic cells at 1 uM after 48 hrs by Annexin V-FITC/propidium iodide-staining based flow cytometric analysis (reference value: 0.92 to 1.45%); type: functional; summary of the method: as §3
[9] = tested on: K562; assay: Induction of apoptosis in human K562 cells assessed as late apoptotic cells at 1 uM after 48 hrs by Annexin V-FITC/propidium iodide-staining based flow cytometric analysis (reference value: 2.25 to 2.67%); type: functional; summary of the method: as §3
[10] = tested on: K562; assay: Induction of apoptosis in human K562 cells assessed as necrotic cells at 1 uM after 48 hrs by Annexin V-FITC/propidium iodide-staining based flow cytometric analysis (reference value: 0.13 to 0.27%); type: functional; summary of the method: as §3
[11] = tested on: K562; assay: Induction of apoptosis in human K562 cells assessed as viable cells at 2 uM after 48 hrs by Annexin V-FITC/propidium iodide-staining based flow cytometric analysis (reference value: 95.75 to 96.56%); type: functional; conditions: K562, 48 h, read-out: Activity; summary of the method: as §3
[12] = tested on: K562; assay: Induction of apoptosis in human K562 cells assessed as early apoptotic cells at 2 uM after 48 hrs by Annexin V-FITC/propidium iodide-staining based flow cytometric analysis (reference value: 0.92 to 1.45%); type: functional; summary of the method: as §3
[13] = tested on: K562; assay: Induction of apoptosis in human K562 cells assessed as late apoptotic cells at 2 uM after 48 hrs by Annexin V-FITC/propidium iodide-staining based flow cytometric analysis (reference value: 2.25 to 2.67%); type: functional; summary of the method: as §3
[14] = tested on: K562; assay: Induction of apoptosis in human K562 cells assessed as necrotic cells at 2 uM after 48 hrs by Annexin V-FITC/propidium iodide-staining based flow cytometric analysis (reference value: 0.13 to 0.27%); type: functional; summary of the method: as §3
[15] = tested on: K562; assay: Induction of apoptosis in human K562 cells assessed as viable cells at 3 uM after 48 hrs by Annexin V-FITC/propidium iodide-staining based flow cytometric analysis (reference value: 95.75 to 96.56%); type: functional; conditions: K562, 48 h, read-out: Activity; summary of the method: as §3
[16] = tested on: K562; assay: Induction of apoptosis in human K562 cells assessed as early apoptotic cells at 3 uM after 48 hrs by Annexin V-FITC/propidium iodide-staining based flow cytometric analysis (reference value: 0.92 to 1.45%); type: functional; summary of the method: as §3
[17] = tested on: K562; assay: Induction of apoptosis in human K562 cells assessed as late apoptotic cells at 3 uM after 48 hrs by Annexin V-FITC/propidium iodide-staining based flow cytometric analysis (reference value: 2.25 to 2.67%); type: functional; summary of the method: as §3
[18] = tested on: K562; assay: Induction of apoptosis in human K562 cells assessed as necrotic cells at 3 uM after 48 hrs by Annexin V-FITC/propidium iodide-staining based flow cytometric analysis (reference value: 0.13 to 0.27%); type: functional; summary of the method: as §3
[19] = tested on: K562; assay: Decrease in mitochondrial membrane potential in human K562 cells at 1 to 2 uM after 48 hrs by JC-1 staining based fluorescence microscopic analysis; type: functional, cell-based
Summary of the method: (§4)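 K562 seeded at 4 × 10^5 cells/well, after 12 h treated 48 h. Cells washed in ice-cold PBS, loaded with JC-1 ([…]) at 37 °C for 15 min, rinsed, and analysed by flow cytometry (% cells with red aggregates) and fluorescence microscopy (red aggregates vs green monomers).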

[20] = tested on: K562; assay: Decrease in mitochondrial membrane potential in human K562 cells after 48 hrs by JC-1 staining based flow cytometry; type: functional, cell-based; summary of the method: as §4
[21] = tested on: K562; assay: Induction of ROS generation in human K562 cells at 1 uM after 48 hrs by DCFH-DA probe based flow cytometric analysis relative to control; type: functional
Summary of the method: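 K562 seeded at 4 × 10^5 cells/well, 12 h, then treated 48 h. Washed cells loaded with DCFH-DA in FBS-free medium at 37 °C for 30 min, rinsed, read by flow cytometry. ROSup was the positive control; mean ± SD, n = 3.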

[22] = tested on: K562; assay: Induction of mitochondrial membrane depolarization in human K562 cells assessed as cells with intact mitochondrial membrane potential at 2 uM after 48 hrs by JC-1 staining based flow cytometric analysis (reference value: 97.63 to 97.67%); type: functional; summary of the method: as §4
[23] = tested on: K562; assay: Induction of mitochondrial membrane depolarization in human K562 cells assessed as cells with mitochondrial membrane potential loss at 2 uM after 48 hrs by JC-1 staining based flow cytometric analysis (reference value: 1.89 to 2.23%); type: functional
[24] = tested on: K562; assay: Induction of mitochondrial membrane depolarization in human K562 cells assessed as cells with intact mitochondrial membrane potential at 4 uM after 48 hrs by JC-1 staining based flow cytometric analysis (reference value: 97.63 to 97.67%); type: functional
[25] = tested on: K562; assay: Induction of mitochondrial membrane depolarization in human K562 cells assessed as cells with mitochondrial membrane potential loss at 4 uM after 48 hrs by JC-1 staining based flow cytometric analysis (reference value: 1.89 to 2.23%); type: functional
[26] = tested on: K562; assay: Induction of mitochondrial membrane depolarization in human K562 cells assessed as cells with intact mitochondrial membrane potential at 6 uM after 48 hrs by JC-1 staining based flow cytometric analysis (reference value: 97.63 to 97.67%); type: functional
[27] = tested on: K562; assay: Induction of mitochondrial membrane depolarization in human K562 cells assessed as cells with mitochondrial membrane potential loss at 6 uM after 48 hrs by JC-1 staining based flow cytometric analysis (reference value: 1.89 to 2.23%); type: functional
[28] = tested on: K562; assay: Induction of apoptosis in human K562 cells assessed as upregulation of cleaved PARP up to 6 uM after 48 hrs by Western blot analysis; type: functional, cell-based
[29] = tested on: K562; assay: Induction of apoptosis in human K562 cells assessed as decrease in cytochrome c level in mitochondria up to 6 uM after 48 hrs by Western blot analysis; type: functional, cell-based
Summary of the method: (§5)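 K562 treated 48 h, then lysed on ice for 30 min; cytosolic and mitochondrial fractions isolated by kit where needed, protein measured by BCA. 60 μg/lane run on SDS-PAGE, transferred to PVDF, blocked in 5% milk/TBST for 4 h. Probed for cytochrome c, caspase-9, caspase-3 (total/cleaved), PARP; alkaline phosphatase secondary.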

[30] = tested on: K562; assay: Induction of apoptosis in human K562 cells assessed as increase in cytosolic cytochrome c level up to 6 uM after 48 hrs by Western blot analysis; type: functional, cell-based; summary of the method: as §5
[31] = tested on: K562; assay: Induction of apoptosis in human K562 cells after 48 hrs by Annexin V-FITC/propidium iodide-staining based flow cytometric analysis; type: functional, cell-based; summary of the method: as §3
[32] = tested on: K562; assay: Antitumor activity against CM-Dil-labeled human K562 cells xenografted in wild-type zebrafish embryos assessed as reduction in cell migration at 10 ug/ml measured after 48 hrs by confocal microscopic analysis; type: functional, cell-based
Summary of the method: (§6)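 K562 cells labelled with CM-Dil, suspended in FBS-free medium at (1 × 107)/mL and microinjected into wild-type zebrafish embryos kept at 28 °C in embryonic medium. After 4 h, embryos with the same injection spot were pooled at 15−20 per well and exposed to compound; Taxol served as positive control. At 48 h, confocal imaging gave fluorescent area (migration) and fluorescence intensity (cell number); n = 15.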

[33] = tested on: K562; assay: Antitumor activity against CM-Dil-labeled human K562 cells xenografted in wild-type zebrafish embryos assessed as tumor growth inhibition at 10 ug/ml measured after 48 hrs by confocal microscopic analysis; type: functional, cell-based; summary of the method: as §6

## C=C(C)[C@@H]1CC[C@]2(C(=O)O)CC[C@]3(C)[C@H](CC[C@@H]4[C@@]5(C)CC[C@H](OC(=O)CCCC[P+](c6ccccc6)(c6ccccc6)c6ccccc6)C(C)(C)[C@@H]5CC[C@]43C)[C@@H]12.[Br-]
[1]
  IC50: 1240 nM
[2]
  IC50: 320 nM
[3]
  IC50: 920 nM
[4]
  IC50: 1260 nM
[5]
  IC50: 1070 nM
[6]
  IC50: 4920 nM
[7]
  viability at 1 µM: 81%
[8]
  Activity: 9.55%
[9]
  Activity: 9.35%
[10]
  Activity: 0.14%
[11]
  viability at 2 µM: 72.6%
[12]
  Activity: 10.78%
[13]
  Activity: 16.43%
[14]
  Activity: 0.23%
[15]
  viability at 3 µM: 61.4%
[16]
  Activity: 11.47%
[17]
  Activity: 26.46%
[18]
  Activity: 0.7%
[19]
  Activity: Active
[20]
  Activity: Dose-dependent effect
[21]
  Activity: 50%
[22]
  Activity: 75.16%
[23]
  Activity: 24.68%
[24]
  Activity: 41.5%
[25]
  Activity: 58.36%
[26]
  Activity: 27.63%
[27]
  Activity: 72.12%
[28]
  Activity: Active
[29]
  Activity: Active
[30]
  Activity: Active
[31]
  Activity: Dose-dependent effect

## C=C(C)[C@@H]1CC[C@]2(COC(=O)CCCC[P+](c3ccccc3)(c3ccccc3)c3ccccc3)CC[C@]3(C)[C@H](CC[C@@H]4[C@@]5(C)CC[C@H](OC(C)=O)C(C)(C)[C@@H]5CC[C@]43C)[C@@H]12
[1]
  IC50: 620 nM
[2]
  IC50: 580 nM
[3]
  IC50: 1410 nM
[4]
  IC50: 830 nM
[5]
  IC50: 2420 nM
[6]
  IC50: 7180 nM

## C=C(C)[C@@H]1CC[C@]2(COC(=O)CCCC[P+](c3ccccc3)(c3ccccc3)c3ccccc3)CC[C@]3(C)[C@H](CC[C@@H]4[C@@]5(C)CC[C@H](OC=O)C(C)(C)[C@@H]5CC[C@]43C)[C@@H]12
[1]
  IC50: 810 nM
[2]
  IC50: 710 nM
[3]
  IC50: 950 nM
[4]
  IC50: 1100 nM
[5]
  IC50: 1110 nM
[6]
  IC50: 8320 nM

## CC(=O)O[C@H]1C(=O)[C@@]2(C)[C@H]([C@H](OC(=O)c3ccccc3)[C@]3(O)C[C@H](OC(=O)[C@H](O)[C@@H](NC(=O)c4ccccc4)c4ccccc4)C(C)=C1C3(C)C)[C@]1(OC(C)=O)CO[C@@H]1C[C@@H]2O
[32]
  Activity: Active
[33]
  TGI: Active
